{"source": "ChEMBL document CHEMBL4382192", "about": "“Discovery of a potent dual ALK and EGFR T790M inhibitor” (Eur J Med Chem, 2017)", "key": {"[1]": {"assay": "Metabolic stability in mouse liver microsomes assessed as parent compound remaining at 1 uM after 30 mins in presence of NADPH by LC/MS/MS analysis", "type": "ADME, Microsome", "settings": "read-out: Stability", "in_short": "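Compound at 1 μM final with 0.5 mg/mL microsomal protein in 100 mM phosphate buffer pH 7.4 at 37 °C, started by adding an NADPH-regenerating system. Reactions were quenched with cold acetonitrile at 0 and 30 min and spun down. Supernatant was analysed by LC-MS/MS. The 0-min sample, quenched before NADPH addition, was set as 100%, and percent parent remaining came from peak areas.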"}, "[2]": {"target": "ALK tyrosine kinase receptor (Homo sapiens, UniProt Q9UM73)", "assay": "Binding affinity to wild-type human partial length ALK (I1088 to E1409 residues) expressed in mammalian expression system assessed as residual binding level at 1 uM by Kinomescan method relative to control"}, "[3]": {"target": "Aurora kinase C (Homo sapiens) (UniProt Q9UQB9)", "sequence (Q9UQB9 whole entry, the tested form may be a part)": "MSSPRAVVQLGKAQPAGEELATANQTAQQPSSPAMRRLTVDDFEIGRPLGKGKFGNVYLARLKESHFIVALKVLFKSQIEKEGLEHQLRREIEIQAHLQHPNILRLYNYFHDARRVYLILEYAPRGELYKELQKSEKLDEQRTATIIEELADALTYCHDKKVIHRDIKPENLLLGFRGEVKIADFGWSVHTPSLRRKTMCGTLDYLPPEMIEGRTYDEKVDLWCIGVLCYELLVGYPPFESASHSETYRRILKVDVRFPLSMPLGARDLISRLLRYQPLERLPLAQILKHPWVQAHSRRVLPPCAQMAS", "assay": "Binding affinity to wild-type human full length AURKC (M1 to S275 residues) expressed in bacterial expression system assessed as residual binding level at 1 uM by Kinomescan method relative to control"}, "[4]": {"target": "Tyrosine-protein kinase receptor UFO (Homo sapiens) (UniProt P30530)", "assay": "Binding affinity to wild-type human partial length AXL (R497 to Y821 residues) expressed in bacterial expression system assessed as residual binding level at 1 uM by Kinomescan method relative to control"}, "[5]": {"target": "Mitotic checkpoint serine/threonine-protein kinase BUB1 (Homo sapiens) (UniProt O43683)", "assay": "Binding affinity to wild-type human partial length BUB1 (Q724 to K1085 residues) expressed in mammalian expression system assessed as residual binding level at 1 uM by Kinomescan method relative to control"}, "[6]": {"target": "Calcium/calmodulin-dependent protein kinase type II subunit alpha (Homo sapiens) (UniProt Q9UQM7)", "sequence (Q9UQM7 whole entry, the tested form may be a part)": "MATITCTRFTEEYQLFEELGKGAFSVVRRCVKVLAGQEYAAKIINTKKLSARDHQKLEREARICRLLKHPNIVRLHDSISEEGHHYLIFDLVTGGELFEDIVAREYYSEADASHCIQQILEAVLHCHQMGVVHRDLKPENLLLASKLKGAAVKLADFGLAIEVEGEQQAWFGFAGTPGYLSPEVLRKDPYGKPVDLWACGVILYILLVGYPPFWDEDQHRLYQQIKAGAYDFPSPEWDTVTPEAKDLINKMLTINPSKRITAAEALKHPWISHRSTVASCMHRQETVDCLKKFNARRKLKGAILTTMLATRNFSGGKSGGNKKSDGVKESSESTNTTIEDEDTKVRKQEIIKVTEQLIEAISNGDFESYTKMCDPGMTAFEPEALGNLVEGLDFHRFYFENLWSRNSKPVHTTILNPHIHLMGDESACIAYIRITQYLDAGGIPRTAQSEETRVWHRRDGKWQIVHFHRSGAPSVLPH", "assay": "Binding affinity to wild-type human partial length CAMK2A (M1 to K328 residues) expressed in bacterial expression system assessed as residual binding level at 1 uM by Kinomescan method relative to control"}, "[7]": {"target": "Cyclin-dependent kinase 8 (Homo sapiens) (UniProt P49336)", "assay": "Binding affinity to wild-type human partial length CDK8 (M1 to T360 residues) expressed in bacterial expression system assessed as residual binding level at 1 uM by Kinomescan method relative to control"}, "[8]": {"target": "Cyclin-dependent kinase-like 1 (Homo sapiens) (UniProt Q00532)", "assay": "Binding affinity to wild-type human full length CDKL1 (M1 to I358 residues) expressed in mammalian expression system assessed as residual binding level at 1 uM by Kinomescan method relative to control"}, "[9]": {"target": "Serine/threonine-protein kinase Chk2 (Homo sapiens) (UniProt O96017)", "assay": "Binding affinity to wild-type human partial length CHEK2 (S253 to E574 residues) expressed in bacterial expression system assessed as residual binding level at 1 uM by Kinomescan method relative to control"}, "[10]": {"target": "Vascular endothelial growth factor receptor 1 (Homo sapiens) (UniProt P17948)", "sequence (P17948 whole entry, the tested form may be a part)": "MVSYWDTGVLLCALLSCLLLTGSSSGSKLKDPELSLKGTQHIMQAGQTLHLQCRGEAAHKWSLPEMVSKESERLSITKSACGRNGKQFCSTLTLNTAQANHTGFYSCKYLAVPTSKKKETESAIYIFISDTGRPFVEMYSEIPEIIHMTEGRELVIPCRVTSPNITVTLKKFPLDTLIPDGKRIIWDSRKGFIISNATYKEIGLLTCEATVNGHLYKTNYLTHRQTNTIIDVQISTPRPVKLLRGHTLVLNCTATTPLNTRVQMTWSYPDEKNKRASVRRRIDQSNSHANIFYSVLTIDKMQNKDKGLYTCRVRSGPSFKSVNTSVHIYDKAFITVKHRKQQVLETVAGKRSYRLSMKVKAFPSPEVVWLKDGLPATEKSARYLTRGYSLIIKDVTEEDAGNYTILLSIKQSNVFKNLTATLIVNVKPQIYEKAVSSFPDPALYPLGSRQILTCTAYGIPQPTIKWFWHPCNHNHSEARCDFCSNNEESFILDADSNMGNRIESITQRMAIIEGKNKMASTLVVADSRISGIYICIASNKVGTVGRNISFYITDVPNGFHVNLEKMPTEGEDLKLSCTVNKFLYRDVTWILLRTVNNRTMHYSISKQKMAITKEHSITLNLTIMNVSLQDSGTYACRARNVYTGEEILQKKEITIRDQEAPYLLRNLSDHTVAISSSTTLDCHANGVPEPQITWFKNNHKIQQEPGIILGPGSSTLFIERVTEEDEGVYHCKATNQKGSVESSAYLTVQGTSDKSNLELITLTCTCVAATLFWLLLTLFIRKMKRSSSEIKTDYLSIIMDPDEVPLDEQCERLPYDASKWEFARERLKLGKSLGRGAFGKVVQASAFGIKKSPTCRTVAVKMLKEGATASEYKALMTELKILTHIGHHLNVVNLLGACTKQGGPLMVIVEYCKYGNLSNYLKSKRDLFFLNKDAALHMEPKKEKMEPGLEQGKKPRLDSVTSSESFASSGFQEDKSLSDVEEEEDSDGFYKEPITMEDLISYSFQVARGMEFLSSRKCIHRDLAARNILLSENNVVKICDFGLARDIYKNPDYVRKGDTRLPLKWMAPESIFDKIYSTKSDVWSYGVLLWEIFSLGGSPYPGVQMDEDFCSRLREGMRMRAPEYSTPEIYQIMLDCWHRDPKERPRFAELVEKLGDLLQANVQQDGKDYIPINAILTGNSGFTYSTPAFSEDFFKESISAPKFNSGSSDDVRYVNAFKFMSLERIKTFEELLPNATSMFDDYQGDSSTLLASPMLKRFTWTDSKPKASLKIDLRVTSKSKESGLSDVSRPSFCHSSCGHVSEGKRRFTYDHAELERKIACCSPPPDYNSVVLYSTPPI", "assay": "Binding affinity to wild-type human partial length FLT1 (R781 to F1239 residues) expressed in bacterial expression system assessed as residual binding level at 1 uM by Kinomescan method relative to control"}, "[11]": {"target": "Homeodomain-interacting protein kinase 4 (Homo sapiens) (UniProt Q8NE63)", "sequence (Q8NE63 whole entry, the tested form may be a part)": "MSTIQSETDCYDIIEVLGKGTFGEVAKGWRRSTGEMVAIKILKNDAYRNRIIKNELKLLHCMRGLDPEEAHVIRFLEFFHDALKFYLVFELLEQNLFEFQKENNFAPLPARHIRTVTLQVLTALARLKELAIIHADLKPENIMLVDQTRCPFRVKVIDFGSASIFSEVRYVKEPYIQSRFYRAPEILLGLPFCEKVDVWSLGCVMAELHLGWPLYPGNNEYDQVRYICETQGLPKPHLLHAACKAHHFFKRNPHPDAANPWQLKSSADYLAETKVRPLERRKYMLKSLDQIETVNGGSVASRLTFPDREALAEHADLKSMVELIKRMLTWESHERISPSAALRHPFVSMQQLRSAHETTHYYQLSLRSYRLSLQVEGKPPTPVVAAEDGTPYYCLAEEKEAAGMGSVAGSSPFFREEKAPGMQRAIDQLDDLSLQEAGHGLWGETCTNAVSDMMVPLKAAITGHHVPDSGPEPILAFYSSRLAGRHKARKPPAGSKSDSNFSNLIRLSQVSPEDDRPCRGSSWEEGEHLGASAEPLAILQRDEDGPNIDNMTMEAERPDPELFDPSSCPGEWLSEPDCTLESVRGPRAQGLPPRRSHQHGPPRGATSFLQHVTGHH", "assay": "Binding affinity to wild-type human partial length HIPK4 (M1 to V384 residues) expressed in bacterial expression system assessed as residual binding level at 1 uM by Kinomescan method relative to control"}, "[12]": {"target": "Mitogen-activated protein kinase kinase kinase kinase 1 (Homo sapiens) (UniProt Q92918)", "sequence (Q92918 whole entry, looked up, the tested form may be a part)": "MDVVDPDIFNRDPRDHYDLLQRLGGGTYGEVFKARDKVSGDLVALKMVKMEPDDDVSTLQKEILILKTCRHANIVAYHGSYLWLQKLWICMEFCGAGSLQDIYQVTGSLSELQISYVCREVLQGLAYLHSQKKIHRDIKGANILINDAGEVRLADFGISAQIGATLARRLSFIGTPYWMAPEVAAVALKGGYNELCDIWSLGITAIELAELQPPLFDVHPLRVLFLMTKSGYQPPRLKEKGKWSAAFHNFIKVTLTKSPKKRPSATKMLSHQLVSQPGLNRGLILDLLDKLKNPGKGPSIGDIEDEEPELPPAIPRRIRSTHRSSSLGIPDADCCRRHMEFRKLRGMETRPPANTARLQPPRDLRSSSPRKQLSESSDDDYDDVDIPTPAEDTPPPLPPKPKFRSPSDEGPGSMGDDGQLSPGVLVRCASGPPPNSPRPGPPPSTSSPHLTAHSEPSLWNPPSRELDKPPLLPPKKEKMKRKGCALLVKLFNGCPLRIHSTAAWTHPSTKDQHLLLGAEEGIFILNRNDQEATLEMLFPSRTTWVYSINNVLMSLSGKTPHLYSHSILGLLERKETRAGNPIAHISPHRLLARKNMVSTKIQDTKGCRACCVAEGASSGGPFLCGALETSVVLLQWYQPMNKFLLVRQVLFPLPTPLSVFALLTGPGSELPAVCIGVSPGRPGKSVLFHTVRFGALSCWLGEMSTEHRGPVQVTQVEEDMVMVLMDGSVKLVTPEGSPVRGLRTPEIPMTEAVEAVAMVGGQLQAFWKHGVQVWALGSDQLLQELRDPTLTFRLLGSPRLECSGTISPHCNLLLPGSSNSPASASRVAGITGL", "assay": "Binding affinity to wild-type human full length HPK1 (M1 to R799 residues) expressed in bacterial expression system assessed as residual binding level at 1 uM by Kinomescan method relative to control"}, "[13]": {"target": "Dual specificity mitogen-activated protein kinase kinase 3 (Homo sapiens) (UniProt P46734)", "sequence (P46734 whole entry, the tested form may be a part)": "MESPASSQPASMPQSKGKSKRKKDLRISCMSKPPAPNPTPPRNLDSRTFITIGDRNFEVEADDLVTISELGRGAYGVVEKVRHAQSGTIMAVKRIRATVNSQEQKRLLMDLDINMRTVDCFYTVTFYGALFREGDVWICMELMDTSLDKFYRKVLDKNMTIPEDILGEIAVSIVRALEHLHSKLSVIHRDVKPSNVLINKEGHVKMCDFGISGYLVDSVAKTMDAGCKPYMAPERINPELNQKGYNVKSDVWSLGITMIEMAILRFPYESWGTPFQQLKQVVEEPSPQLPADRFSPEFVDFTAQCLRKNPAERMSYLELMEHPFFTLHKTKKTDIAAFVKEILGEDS", "assay": "Binding affinity to wild-type human full length MEK3 (M1 to S318 residues) expressed in mammalian expression system assessed as residual binding level at 1 uM by Kinomescan method relative to control", "in_short": "(§1)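 Single-point kinome-wide KINOMEscan binding panel, test compound at 1 μM, run by the provider's standard protocol.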"}, "[14]": {"target": "Hepatocyte growth factor receptor (Homo sapiens) (UniProt P08581)", "assay": "Binding affinity to wild-type human partial length MET (D1010 to S1367 residues) expressed in bacterial expression system assessed as residual binding level at 1 uM by Kinomescan method relative to control"}, "[15]": {"target": "Dual specificity mitogen-activated protein kinase kinase 7 (Homo sapiens) (UniProt O14733)", "assay": "Binding affinity to wild-type human full length MKK7 (M1 to R419 residues) expressed in mammalian expression system assessed as residual binding level at 1 uM by Kinomescan method relative to control", "in_short": "as §1"}, "[16]": {"target": "Serine/threonine-protein kinase MRCK beta (Homo sapiens) (UniProt Q9Y5S2)", "assay": "Binding affinity to wild-type human partial length MRCKB (L56 to S417 residues) expressed in bacterial expression system assessed as residual binding level at 1 uM by Kinomescan method relative to control"}, "[17]": {"target": "Cyclin-dependent kinase 15 (Homo sapiens) (UniProt Q96Q40)", "sequence (Q96Q40 whole entry, the tested form may be a part)": "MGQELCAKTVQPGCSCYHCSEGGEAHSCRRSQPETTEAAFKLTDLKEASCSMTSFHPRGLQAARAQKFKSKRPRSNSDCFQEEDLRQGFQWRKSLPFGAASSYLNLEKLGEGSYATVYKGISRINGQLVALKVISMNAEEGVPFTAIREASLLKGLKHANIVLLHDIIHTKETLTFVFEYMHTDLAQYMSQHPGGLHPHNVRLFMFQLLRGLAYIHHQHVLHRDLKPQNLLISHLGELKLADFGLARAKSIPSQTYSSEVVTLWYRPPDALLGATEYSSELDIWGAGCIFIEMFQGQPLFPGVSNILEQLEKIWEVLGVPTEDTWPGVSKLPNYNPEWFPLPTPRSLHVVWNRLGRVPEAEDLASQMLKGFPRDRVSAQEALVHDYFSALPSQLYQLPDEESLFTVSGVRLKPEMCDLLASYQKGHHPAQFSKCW", "assay": "Binding affinity to wild-type human full length PFTAIRE2 (M1 to W384 residues) expressed in bacterial expression system assessed as residual binding level at 1 uM by Kinomescan method relative to control", "in_short": "as §1"}, "[18]": {"system": "Phosphatidylinositol 4,5-bisphosphate 3-kinase catalytic subunit alpha isoform (Homo sapiens), P42336 [M1043I]", "assay": "Binding affinity to human partial length PIK3CA M1043I mutant (R108 to N1068 residues) expressed in mammalian expression system assessed as residual binding level at 1 uM by Kinomescan method relative to control"}, "[19]": {"target": "Protein kinase C delta type (Homo sapiens) (UniProt Q05655)", "assay": "Binding affinity to wild-type human partial length PRKCD (Q328 to D676 residues) expressed in bacterial expression system assessed as residual binding level at 1 uM by Kinomescan method relative to control"}, "[20]": {"target": "Protein kinase C iota type (Homo sapiens) (UniProt P41743)", "assay": "Binding affinity to wild-type human partial length PRKCI (H215 to V587 residues) expressed in mammalian expression system assessed as residual binding level at 1 uM by Kinomescan method relative to control"}, "[21]": {"target": "Tyrosine-protein kinase Srms (Homo sapiens) (UniProt Q9H3Y6)", "sequence (Q9H3Y6 whole entry, the tested form may be a part)": "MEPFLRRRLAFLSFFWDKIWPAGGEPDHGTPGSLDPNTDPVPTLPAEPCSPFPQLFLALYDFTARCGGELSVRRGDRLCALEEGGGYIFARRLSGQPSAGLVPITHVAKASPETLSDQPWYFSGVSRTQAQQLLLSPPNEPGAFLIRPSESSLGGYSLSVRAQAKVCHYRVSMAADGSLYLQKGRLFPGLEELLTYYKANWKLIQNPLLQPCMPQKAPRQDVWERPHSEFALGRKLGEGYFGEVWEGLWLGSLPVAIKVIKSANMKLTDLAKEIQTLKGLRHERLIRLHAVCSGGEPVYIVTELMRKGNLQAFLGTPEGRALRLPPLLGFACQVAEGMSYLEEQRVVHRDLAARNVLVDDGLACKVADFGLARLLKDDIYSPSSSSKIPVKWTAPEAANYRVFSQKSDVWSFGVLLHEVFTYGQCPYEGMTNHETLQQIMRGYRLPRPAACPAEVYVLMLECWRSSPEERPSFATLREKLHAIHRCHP", "assay": "Binding affinity to wild-type human partial length SRMS (L208 to P488 residues) expressed in mammalian expression system assessed as residual binding level at 1 uM by Kinomescan method relative to control"}, "[22]": {"target": "High affinity nerve growth factor receptor (Homo sapiens) (UniProt P04629)", "assay": "Binding affinity to wild-type human partial length TRKA (G475 to G790 residues) expressed in mammalian expression system assessed as residual binding level at 1 uM by Kinomescan method relative to control"}, "[23]": {"target": "Serine/threonine-protein kinase WNK4 (Homo sapiens) (UniProt Q96J92)", "assay": "Binding affinity to wild-type human partial length WNK4 (A31 to D461 residues) expressed in mammalian expression system assessed as residual binding level at 1 uM by Kinomescan method relative to control"}}}
{"smiles": "C=CC(=O)Nc1cc(Nc2ncc(Cl)c(Nc3ccccc3S(=O)(=O)C(C)C)n2)c(OC)cc1N(C)CCN(C)C", "values": [{"measurement": "remaining at 0.5 h, 1 µM", "setting": "[1]", "result": 12, "unit": "%"}, {"measurement": "Activity", "setting": "[2]", "result": 0, "unit": "%"}, {"measurement": "Activity", "setting": "[3]", "result": 8.2, "unit": "%"}, {"measurement": "Activity", "setting": "[4]", "result": 10, "unit": "%"}, {"measurement": "Activity", "setting": "[5]", "result": 87, "unit": "%"}, {"measurement": "Activity", "setting": "[6]", "result": 18, "unit": "%"}, {"measurement": "Activity", "setting": "[7]", "result": 90, "unit": "%"}, {"measurement": "Activity", "setting": "[8]", "result": 58, "unit": "%"}, {"measurement": "Activity", "setting": "[9]", "result": 0.35, "unit": "%"}, {"measurement": "Activity", "setting": "[10]", "result": 47, "unit": "%"}, {"measurement": "Activity", "setting": "[11]", "result": 9.4, "unit": "%"}, {"measurement": "Activity", "setting": "[12]", "result": 15, "unit": "%"}, {"measurement": "Activity", "setting": "[13]", "result": 52, "unit": "%"}, {"measurement": "Activity", "setting": "[14]", "result": 30, "unit": "%"}, {"measurement": "Activity", "setting": "[15]", "result": 77, "unit": "%"}, {"measurement": "Activity", "setting": "[16]", "result": 100, "unit": "%"}, {"measurement": "Activity", "setting": "[17]", "result": 90, "unit": "%"}, {"measurement": "Activity", "setting": "[18]", "result": 84, "unit": "%"}, {"measurement": "Activity", "setting": "[19]", "result": 64, "unit": "%"}, {"measurement": "Activity", "setting": "[20]", "result": 73, "unit": "%"}, {"measurement": "Activity", "setting": "[21]", "result": 6.5, "unit": "%"}, {"measurement": "Activity", "setting": "[22]", "result": 13, "unit": "%"}, {"measurement": "Activity", "setting": "[23]", "result": 94, "unit": "%"}]}
